Assay results from ChEMBL document CHEMBL1144209, “CYP19 (aromatase): exploring the scaffold flexibility for novel selective inhibitors” (Bioorg Med Chem, 2008).

What was measured:
Aromatase [1] = target: T1, Aromatase (Homo sapiens, UniProt P11511); experiment: Inhibition of human aromatase
T1 sequence (P11511 whole entry): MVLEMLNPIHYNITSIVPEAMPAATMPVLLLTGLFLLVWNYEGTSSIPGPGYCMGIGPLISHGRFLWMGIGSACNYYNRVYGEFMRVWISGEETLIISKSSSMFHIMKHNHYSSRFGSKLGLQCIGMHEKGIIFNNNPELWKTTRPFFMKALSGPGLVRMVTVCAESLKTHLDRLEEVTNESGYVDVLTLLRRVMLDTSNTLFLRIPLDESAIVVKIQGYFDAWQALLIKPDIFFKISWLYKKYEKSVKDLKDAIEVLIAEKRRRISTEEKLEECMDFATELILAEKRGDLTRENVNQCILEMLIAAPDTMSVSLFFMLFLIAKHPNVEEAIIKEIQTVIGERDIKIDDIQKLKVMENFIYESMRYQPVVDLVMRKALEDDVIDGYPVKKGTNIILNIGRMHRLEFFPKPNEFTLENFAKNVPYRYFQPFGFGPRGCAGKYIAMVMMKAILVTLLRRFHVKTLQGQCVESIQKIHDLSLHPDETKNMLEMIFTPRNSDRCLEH

[2] = target: T2, CYP17 (steroid 17-alpha-hydroxylase/17,20 lyase) (Homo sapiens, UniProt P05093); experiment: (§1) Inhibition of human CYP17 expressed in Escherichia coli coexpressing NADPH reductase at 2 uM
T2 sequence (P05093 whole entry): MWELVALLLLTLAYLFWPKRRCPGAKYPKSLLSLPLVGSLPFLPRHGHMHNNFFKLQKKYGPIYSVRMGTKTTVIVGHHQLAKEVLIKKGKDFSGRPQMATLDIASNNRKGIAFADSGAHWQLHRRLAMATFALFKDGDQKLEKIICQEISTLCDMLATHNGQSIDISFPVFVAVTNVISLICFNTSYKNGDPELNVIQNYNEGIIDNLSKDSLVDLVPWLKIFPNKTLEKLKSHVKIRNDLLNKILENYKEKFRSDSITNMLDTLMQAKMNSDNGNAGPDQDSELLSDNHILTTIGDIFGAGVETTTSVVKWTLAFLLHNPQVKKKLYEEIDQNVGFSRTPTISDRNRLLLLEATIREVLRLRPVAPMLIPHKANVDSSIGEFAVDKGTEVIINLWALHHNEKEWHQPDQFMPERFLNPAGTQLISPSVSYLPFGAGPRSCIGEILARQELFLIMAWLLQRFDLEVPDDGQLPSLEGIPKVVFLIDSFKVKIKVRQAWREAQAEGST
Procedure, shortened: (§2)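 Enzyme: 50,000g sediment from homogenized, fractionally centrifuged E. coli coexpressing human CYP17 and NADPH-P450 reductase. Substrate: progesterone, 25 µM. Values are means of at least three experiments, with deviations within 5%.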

Aromatase [3] = target: T1, Aromatase; experiment: Inhibition of human aromatase at 36 uM
Procedure, shortened: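 Aromatase source: microsomal fraction of fresh human term placenta. Substrate: [1β,2β-³H]testosterone, 500 nM. Read-out: tritiated water released on aromatization (³H₂O method). Values are means of at least three experiments, with deviations within 5%.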

[4] = target: T3, Steroid 17-alpha-hydroxylase/17,20 lyase (Homo sapiens, UniProt P05093); experiment: as §1; conditions: 2 µM; procedure, shortened: as §2
T3 sequence (P05093 whole entry): T2 sequence (P05093 whole entry)

SMILES | IC50 (Aromatase [1]) [nM] | inhibition at 2 µM [2] [%] | inhibition at 36 µM (Aromatase [3]) [%] | Activity [4]
CC(C)(C)c1ccc(CN(Cc2cccc3ccccc23)n2ccnc2)cc1 | 4590 | 13 |  | 
CC(C)(C)c1ccc(CN(Cc2ccc(-c3ccccc3)cc2)n2cnnc2)cc1 |  | 15.9 | 8.8 | 
c1ccc(CN(Cc2cccc3ccsc23)n2ccnc2)cc1 | 9960 | 5.25 |  | 
Clc1ccc(CC(Cc2ccccc2)n2ccnc2)s1 (stereo unspecified) | 870 | 7.97 |  | 
C(=C\c1ccccc1)/CCN(Cc1cccc2ccccc12)n1cnnc1 |  | 6.1 | 14.8 | 
COc1ccccc1CC(Cc1ccc(-c2ccccc2)cc1)n1ccnc1 (stereo unspecified) | 510 | 30.2 |  | 
Clc1ccc(CN(Cc2ccc(-c3ccccc3)cc2)n2cncn2)c(Cl)c1 |  | 9.2 | 27.6 | 
COc1ccc(CN(Cc2ccc(-c3ccccc3)cc2)n2ccnc2)cc1 | 1530 | 21.7 |  | 
CC(C)(C)c1ccc(CN(CC/C=C/c2ccccc2)n2cncn2)cc1 | 5060 | 12.4 |  | 
Cc1ccccc1CC(Cc1ccc(-c2ccccc2)cc1)n1ccnc1 (stereo unspecified) | 1040 | 25 |  | 
CC(C)(C)c1ccc(CN(Cc2ccc(-c3ccccc3)cc2)n2cncn2)cc1 |  | 6.03 | 19.8 | 
Clc1ccc(CN(Cc2ccc(-c3ccccc3)cc2)n2ccnc2)s1 | 1040 | 23.6 |  | 
CC(C)(C)c1ccc(CN(Cc2cccc3ccccc23)n2cncn2)cc1 |  | 3.13 | 14.6 | 
Clc1ccc(CN(Cc2ccc(-c3ccccc3)cc2)n2ccnc2)cc1 | 1180 | 13.6 |  | 
Clc1ccc(CC(Cc2ccc(-c3ccccc3)cc2)n2ccnc2)c(Cl)c1 (stereo unspecified) | 1240 | 18.2 |  | 
Clc1ccc(CN(Cc2cccc3ccccc23)n2cncn2)c(Cl)c1 |  |  | 24.9 | Not Active
Clc1ccc(CN(Cc2ccccc2)n2ccnc2)s1 | 1060 | 7.3 |  | 
CC(C)(C)c1ccc(CC(Cc2ccc(-c3ccccc3)cc2)n2ccnc2)cc1 (stereo unspecified) | 1000 |  |  | Not Active
CC(C)(C)c1ccc(CN(Cc2cccc3ccccc23)n2cnnc2)cc1 |  | 22.4 |  | 
Fc1ccc(CN(Cc2ccc(-c3ccccc3)cc2)n2ccnc2)c(F)c1 | 350 |  |  | Not Active
c1ccc(CN(Cc2ccc(-c3ccccc3)cc2)n2ccnc2)cc1 | 1200 |  |  | Not Active
COc1ccc(CC(Cc2ccc(-c3ccccc3)cc2)n2ccnc2)cc1 (stereo unspecified) | 1680 | 38.8 |  | 
Clc1ccccc1CN(Cc1ccc(-c2ccccc2)cc1)n1ccnc1 | 300 | 29.4 |  | 
Clc1ccccc1CC(Cc1ccc(-c2ccccc2)cc1)n1ccnc1 (stereo unspecified) | 1090 | 22.6 |  | 
C(=C\c1ccccc1)/CCN(Cc1cccc2ccccc12)n1cncn1 | 13000 | 15.5 |  | 
Fc1ccccc1CN(Cc1ccc(-c2ccccc2)cc1)n1ccnc1 | 460 |  |  | Not Active
Clc1ccc(CN(Cc2cccc3ccsc23)n2ccnc2)c(Cl)c1 | 2490 | 4.07 |  | 

SMILES | IC50 (Aromatase [1]) [nM] | inhibition at 2 µM [2] [%] | inhibition at 36 µM (Aromatase [3]) [%] | Activity [4]
Cc1ccccc1CN(Cc1ccc(-c2ccccc2)cc1)n1ccnc1 | 2960 | 20.6 |  | 
C(=C\c1ccccc1)/CCN(Cc1ccc(-c2ccccc2)cc1)n1cncn1 |  | 12.4 | 31.4 | 
CC(C)(C)c1ccc(CN(Cc2cccs2)n2ccnc2)cc1 | 580 | 10.7 |  | 
Fc1ccc(CC(Cc2ccc(-c3ccccc3)cc2)n2ccnc2)cc1 (stereo unspecified) | 110 | 15.8 |  | 
CC(C)(C)c1ccc(CN(Cc2ccc(Cl)cc2Cl)n2cncn2)cc1 |  | 3.33 | 36 | 
Clc1ccc(CN(Cc2ccc(-c3ccccc3)cc2)n2cnnc2)c(Cl)c1 |  | 13.1 |  | 
c1ccc(CC(Cc2ccc(-c3ccccc3)cc2)n2ccnc2)cc1 (stereo unspecified) | 950 | 17.1 |  | 
Fc1ccc(CC(Cc2ccc(-c3ccccc3)cc2)n2ccnc2)c(F)c1 (stereo unspecified) | 260 | 17.7 |  | 
CC(C)(C)c1ccc(CN(Cc2cccs2)n2cnnc2)cc1 |  |  | 30.7 | Not Active
CC(C)(C)c1ccc(CN(Cc2cccs2)n2cncn2)cc1 | 9230 |  |  | Not Active
Clc1ccc(CC(Cc2ccc(-c3ccccc3)cc2)n2ccnc2)s1 (stereo unspecified) | 1070 | 25.7 |  | 
Cc1ccc(CN(Cc2ccc(-c3ccccc3)cc2)n2ccnc2)cc1 | 2200 | 29.1 |  | 
CC(C)(C)c1ccc(CN(Cc2ccc(-c3ccccc3)cc2)n2ccnc2)cc1 | 2160 |  |  | Not Active
Clc1ccc(CN(Cc2ccc(-c3ccccc3)cc2)n2ccnc2)c(Cl)c1 | 3650 | 25.8 |  | 
C(=C\c1ccccc1)/CCN(Cc1ccc(-c2ccccc2)cc1)n1cnnc1 |  | 16.1 | 5.9 | 
CC(C)(C)c1ccc(CN(Cc2ccc(Cl)cc2Cl)n2ccnc2)cc1 | 1520 | 43.3 |  | 
Cc1ccc(CC(Cc2ccc(-c3ccccc3)cc2)n2ccnc2)cc1 (stereo unspecified) | 1320 | 32.8 |  | 
CC(C)(C)c1ccc(CN(CC/C=C/c2ccccc2)n2cnnc2)cc1 |  | 19.9 | 38.3 | 
Fc1ccccc1CC(Cc1ccc(-c2ccccc2)cc1)n1ccnc1 (stereo unspecified) | 1370 |  |  | Not Active
Clc1ccc(CN(Cc2cccc3ccccc23)n2cnnc2)c(Cl)c1 |  | 4.43 | 8.8 | 
Clc1ccc(CN(CC/C=C/c2ccccc2)n2cncn2)c(Cl)c1 | 17100 | 21.1 |  | 
COc1ccccc1CN(Cc1ccc(-c2ccccc2)cc1)n1ccnc1 | 1510 | 42.9 |  | 
Fc1ccc(CN(Cc2ccc(-c3ccccc3)cc2)n2ccnc2)cc1 | 190 | 13.9 |  | 
Clc1ccc(CN(Cc2ccc(Cl)s2)n2ccnc2)c(Cl)c1 | 320 | 56.2 |  | 
CC(C)(C)c1ccc(CN(Cc2ccc(Cl)cc2Cl)n2cnnc2)cc1 |  | 4 | 3.3 | 
Clc1ccc(CN(CC/C=C/c2ccccc2)n2cnnc2)c(Cl)c1 |  |  | 10.6 | Not Active
Clc1ccc(CN(Cc2cccc3ccccc23)n2ccnc2)c(Cl)c1 | 4000 | 11.3 |  | 
